Data reported in ChEMBL document CHEMBL1152188, “Alpha-S-GalCer: synthesis and evaluation for iNKT cell stimulation” (Bioorg Med Chem Lett, 2008).
The source made the active and inactive calls.

Key:
[1] = tested on: Mus musculus; experiment: Activation of iNKT cells in C57BL/6 mouse assessed as cell frequency at 5 or 10 ug, ip by FACS analysis; type: functional, organism-based
Summary of the method: (§1)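 Lipid given intraperitoneally to NOD or C57Bl/6 mice in PBS with […] Tween-20 (200 μg/mL). iNKT cell frequency and intracellular cytokine expression read by flow cytometry (FACS).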

[2] = tested on: iNKT; experiment: Induction of cytokine expression in NOD mouse iNKT cells at 200 ng/mL after 48 hrs by intracellular staining for IFN-gamma; type: functional, cell-based
Summary of the method: (§2)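 Splenocytes from NOD or C57Bl/6 mice, CFSE-labeled and stimulated in vitro with the glycolipid. Cytokine induction measured by intracellular IFNγ staining at 24 and 48 h.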

[3] = tested on: iNKT; experiment: Induction of cytokine expression in NOD mouse iNKT cells at 100 ng/mL after 24 hrs by intracellular staining for IFN-gamma; type: functional, cell-based; summary of the method: as §2
[4] = tested on: iNKT; experiment: Induction of cell proliferation in C57BL/6 mouse iNKT cells at 200 ng/mL after 24 hrs by CFSE dilution; type: functional, cell-based
Summary of the method: (§3)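 Splenocytes isolated from NOD or C57Bl/6 mice, labeled with CFSE and stimulated with the glycolipid in vitro. Proliferation read as CFSE dilution at 24 and 48 h.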

[5] = tested on: iNKT; experiment: Induction of cell proliferation in NOD mouse iNKT cells at 200 ng/mL after 48 hrs by CFSE dilution; type: functional, cell-based; summary of the method: as §3
[6] = tested on: iNKT; experiment: Induction of cell proliferation in NOD mouse iNKT cells at 100 ng/mL after 48 hrs by CFSE dilution; type: functional, cell-based; summary of the method: as §3
[7] = tested on: iNKT; experiment: Induction of cell proliferation in C57BL/6 mouse iNKT cells at 100 ng/mL after 48 hrs by CFSE dilution; type: functional, cell-based; summary of the method: as §3
[8] = tested on: iNKT; experiment: Induction of cell proliferation in NOD mouse iNKT cells at 100 ng/mL after 24 hrs by CFSE dilution; type: functional, cell-based; summary of the method: as §3
[9] = tested on: iNKT; experiment: Induction of cytokine expression in NOD mouse iNKT cells at 200 ng/mL after 24 hrs by intracellular staining for IFN-gamma; type: functional, cell-based; summary of the method: as §2
[10] = tested on: iNKT; experiment: Induction of cytokine expression in C57BL/6 mouse iNKT cells at 200 ng/mL after 24 hrs by intracellular staining for IFN-gamma; type: functional, cell-based; summary of the method: as §2
[11] = tested on: iNKT; experiment: Induction of cell proliferation in C57BL/6 mouse iNKT cells at 100 ng/mL after 24 hrs by CFSE dilution; type: functional, cell-based; summary of the method: as §3
[12] = tested on: iNKT; experiment: Induction of cytokine expression in NOD mouse iNKT cells at 100 ng/mL after 48 hrs by intracellular staining for IFN-gamma; type: functional, cell-based; summary of the method: as §2
[13] = tested on: iNKT; experiment: Induction of cell proliferation in C57BL/6 mouse iNKT cells at 200 ng/mL after 48 hrs by CFSE dilution; type: functional, cell-based; summary of the method: as §3
[14] = tested on: Mus musculus; experiment: Activation of iNKT cells in C57BL/6 mouse assessed as intracellular cytokine expression at 5 or 10 ug, ip by FACS analysis; type: functional, organism-based; summary of the method: as §1
[15] = tested on: iNKT; experiment: Induction of cytokine expression in C57BL/6 mouse iNKT cells at 200 ng/mL after 48 hrs by intracellular staining for IFN-gamma; type: functional, cell-based; summary of the method: as §2
[16] = tested on: iNKT; experiment: Induction of cell proliferation in NOD mouse iNKT cells at 200 ng/mL after 24 hrs by CFSE dilution; type: functional, cell-based; summary of the method: as §3
[17] = tested on: iNKT; experiment: Induction of cytokine expression in C57BL/6 mouse iNKT cells at 100 ng/mL after 24 hrs by intracellular staining for IFN-gamma; type: functional, cell-based; summary of the method: as §2
[18] = tested on: iNKT; experiment: Induction of cytokine expression in C57BL/6 mouse iNKT cells at 100 ng/mL after 48 hrs by intracellular staining for IFN-gamma; type: functional, cell-based; summary of the method: as §2
[19] = tested on: Mus musculus; experiment: Activation of iNKT cells in NOD mouse assessed as intracellular cytokine expression at 5 or 10 ug, ip by FACS analysis; type: functional, organism-based; summary of the method: as §1
[20] = tested on: Mus musculus; experiment: Activation of iNKT cells in NOD mouse assessed as cell frequency at 5 or 10 ug, ip by FACS analysis; type: functional, organism-based; summary of the method: as §1

Measured: Activity

CCCCCCCCCCCCCCCCCCCCCCCCCC(=O)N[C@@H](CS[C@H]1O[C@H](CO)[C@H](O)[C@H](O)[C@H]1O)[C@H](O)[C@H](O)CCCCCCCCCCCCCC
inactive: [1] | [2] | [3] | [4] | [5] | [6] | [7] | [8] | [9] | [10] | [11] | [12] | [13] | [14] | [15] | [16] | [17] | [18] | [19] | [20]
